Bioassay records as filed in PubChem BioAssay.
CaV13 ICDI inh – Disruptors of the CACNA1D IQ motif to Ca2+-dependent inactivation inhibitor domain association, primary screening, Förster resonance energy transfer in intact living …. HEK cells, CFP/YFP FRET ICDI-IQ, plate reader, 10 min; percent FRET-ratio fall versus neutral wells. actives 0.098% (n = 340,000). inhibition, % at 12.3 µM;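 active = mean replicate inhibition of at least 30% and at least 1% of replicates passing that level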;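 also: 0% = median of the neutral control wells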
PvdQ acylase – P. aeruginosa PvdQ acylase inhibitors, primary screen, biochemical, fluorescence, plate reader and imaging, single point; PvdQ acylase [Pseudomonas aeruginosa LESB58]; purified PvdQ acylase; inhibition, % at 10 µM; actives 0.063% (n = 340,000); AID 488965, 2010; in the data active = inhibition above about 30%, passing the limit was not always enough;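 also: 0% = vehicle neutral wells and 100% = reference inhibitor wells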
ERAP1 HTS inh – human ERAP1 aminopeptidase inhibitors, primary screen, biochemical, single point, plate reader. Endoplasmic reticulum aminopeptidase 1 (Homo sapiens), Q9NZ08. recombinant ERAP1, Leu-AMC fluorescence, 60 min. inhibition, % at 10.7 µM. actives 0.15% (n = 340,000). AID 652197, 2013;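 active = mean replicate inhibition of at least 30%, or all replicates individually reaching that 30% level; inactive = mean below 30% and not every replicate reaching it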;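 also: 0% = neutral control wells and 100% = L-leucinethiol positive control wells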
XiGFP reactiv – activators of inactive X chromosome reactivation, primary screen, imaging, XiGFP fibroblasts, GFP high-content imaging, set 2 | activation, % at 7.58 µM | actives 0.055% (n = 360,000) | XiGFP mouse fibroblasts, % GFP-positive cells imaging, 3 d; cells co-treated with 5-aza-dC sensitizer; scaled so ellipticine positive control = 100%;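 active = mean normalized replicate activation at least 10% and every replicate at or above 10%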;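 also: 0% = median of on-plate neutral control wells and 100% = ellipticine 6 µM median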
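System: 68-5-11 XiGFP fibroblast line; Timing: 3 days compound exposure; Compound dosing: one concentration, pinned; Benchmarks: positive control ellipticine, 6 µM final; Buffer or medium: DMEM containing 5-aza-dC.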
An asterisk follows results filed as active; ! = not confirmed by another sample. Most compounds without a hit are left out; they make up all but 0.27% or so of the library.

What do the screens show for `C[C@H](CO)N1C[C@H](C)[C@@H](CN(C)Cc2cccc(C(F)(F)F)c2)OCc2ccccc2-c2ccccc2C1=O`?
XiGFP reactiv: 0

What do the screens show for `CCc1c(C)c2cc(Cl)c(O)c(CN(CC)CC)c2oc1=O`?
CaV13 ICDI inh: -4; PvdQ acylase: -5; ERAP1 HTS inh: 85*

What do the screens show for `C=CCOc1ccc(/C=C2\SC(=S)N(C(C(=O)O)c3ccccc3)C2=O)cc1` (stereo not given)?
CaV13 ICDI inh: -4; PvdQ acylase: 4; ERAP1 HTS inh: 34*; XiGFP reactiv: 0

What do the screens show for `C[C@@H]1CC=CCCNC(=O)[C@@H](C)N(C)C(=O)c2ccccc2O1` (mixture of isomers)?
XiGFP reactiv: 0

What do the screens show for `O=C(CCn1c(=S)oc2ccccc21)Nc1ccc(F)cc1`?
CaV13 ICDI inh: -2; PvdQ acylase: -16; ERAP1 HTS inh: -11; XiGFP reactiv: 0

How did Cc1[nH]c2ccccc2c1C(=O)CN1C(=O)C(=O)N(CCC2=CCCCC2)C1=O do in these assays?
CaV13 ICDI inh: -3; PvdQ acylase: -17; ERAP1 HTS inh: 0; XiGFP reactiv: 0

What do the screens show for `O=c1oc2cc(O)ccc2cc1-c1nc2c(s1)CCc1ccccc1-2`?
CaV13 ICDI inh: -11; PvdQ acylase: 1; XiGFP reactiv: 95*

What do the screens show for `C[C@@H]1CN([C@H](C)CO)C(=O)CCCn2cc(nn2)CO[C@@H]1CN(C)Cc1cccc(O)c1`?
ERAP1 HTS inh: -1; XiGFP reactiv: 0

How did CCCN1[C@@H]2c3ccc(-c4ccncc4)c(=O)n3C[C@H]1[C@H](CO)[C@H]2C(=O)NCCc1cn(C)cn1 do in these assays?
ERAP1 HTS inh: -2; XiGFP reactiv: 0

How did COCC(=O)N(C)C[C@H]1Oc2cc(-c3ccc(F)cc3)ccc2S(=O)(=O)N([C@@H](C)CO)C[C@H]1C do in these assays?
ERAP1 HTS inh: -1; XiGFP reactiv: 0

Results for N#CC(c1ccc(Cl)nn1)c1ccc(Cl)cc1Cl (stereo not given) ?
PvdQ acylase: 114*

What do the screens show for `O=C(CN1C(=O)C2(OCCO2)c2cc(Br)ccc21)NO`?
CaV13 ICDI inh: -5; PvdQ acylase: -21; ERAP1 HTS inh: 34*; XiGFP reactiv: 0

How did O=C1[C@H](Cc2ccc(C(F)(F)F)cc2)CCn2cc(nn2)COC[C@H]2CCCCN12 do in these assays?
XiGFP reactiv: 0

What do the screens show for `Cc1cc(C)c2sc(C)[n+](CCCS(=O)(=O)[O-])c2c1`?
CaV13 ICDI inh: 6; PvdQ acylase: -6; ERAP1 HTS inh: 97*; XiGFP reactiv: 0

What do the screens show for `O=c1[nH]c(=S)[nH]c2nc(-c3ccccc3)cnc12`?
CaV13 ICDI inh: -4; PvdQ acylase: -4; ERAP1 HTS inh: 16; XiGFP reactiv: 0

Results for CCN(c1ccccc1)S(=O)(=O)c1ccc(OC)c(NC(=O)CNC)c1 ?
CaV13 ICDI inh: -5; PvdQ acylase: -6; ERAP1 HTS inh: -4; XiGFP reactiv: 0

What do the screens show for `CNC[C@@H]1Oc2ccc(N)cc2C(=O)N(C)C[C@H]1C`?
XiGFP reactiv: 0

What do the screens show for `COc1ccccc1CCC(=O)Nc1ccc2c(c1)c(=O)n(C)n2Cc1ccc(F)cc1`?
CaV13 ICDI inh: -4; ERAP1 HTS inh: 2; XiGFP reactiv: 1

Results for CC1CCCCC1NC(=O)CN1C(=O)c2cccc(N)c2C1=O (stereo not given) ?
CaV13 ICDI inh: active; PvdQ acylase: -11; ERAP1 HTS inh: -1; XiGFP reactiv: 0

Results for CC1CCN(S(=O)(=O)N2CCC(C(=O)NC3CCCC3)CC2)CC1 ?
CaV13 ICDI inh: 76*; PvdQ acylase: -6; ERAP1 HTS inh: -5; XiGFP reactiv: 0

What do the screens show for `N#CCOC(=O)c1cc(S(=O)(=O)N2CCCCC2)ccc1N1CCOCC1`?
CaV13 ICDI inh: -11; PvdQ acylase: -7; ERAP1 HTS inh: 3; XiGFP reactiv: 0

What do the screens show for `C[C@H](NC(=O)C[C@H]1CC[C@H]2[C@@H](COC[C@H](O)CN2C(=O)Nc2ccccc2)O1)c1ccccc1`?
ERAP1 HTS inh: 43*; XiGFP reactiv: 0

How did COc1cccc(S(=O)(=O)N(C)C[C@@H]2Oc3ncccc3C(=O)N([C@H](C)CO)C[C@@H]2C)c1 do in these assays?
ERAP1 HTS inh: 46*; XiGFP reactiv: -1

How did CCN(c1ccccc1)S(=O)(=O)c1cc(C(=O)Nc2ccccc2Cl)ccc1F do in these assays?
CaV13 ICDI inh: -3; PvdQ acylase: 49*; ERAP1 HTS inh: 2; XiGFP reactiv: 0

How did O=C1/C(=C/c2ccc(O)c(O)c2)Oc2cc(O)ccc21 do in these assays?
PvdQ acylase: -5; ERAP1 HTS inh: 13

What do the screens show for `O=C(COc1ccccc1)OCC(=O)c1ccc(S(=O)(=O)N2CCCCC2)cc1`?
CaV13 ICDI inh: -7; PvdQ acylase: 40*; ERAP1 HTS inh: 3; XiGFP reactiv: 0

How did CCN(CC)c1ccc(/C=C/c2cc(-c3ccccc3)c3ccccc3n2)cc1 do in these assays?
CaV13 ICDI inh: -34; PvdQ acylase: 3; ERAP1 HTS inh: -4; XiGFP reactiv: 95*

What do the screens show for `CN1CCc2c(sc(NC(=O)C3CCCCC3)c2C(N)=O)C1`?
CaV13 ICDI inh: active; PvdQ acylase: 9; ERAP1 HTS inh: 3; XiGFP reactiv: 0

Results for C[C@H](CO)N1C[C@H](C)[C@@H](CN(C)Cc2ccncc2)Oc2c(NC(=O)NC3CCCCC3)cccc2C1=O ?
XiGFP reactiv: 0

What do the screens show for `CSc1ccc(Cn2c(C)c(C(=O)NCCC#N)sc2=O)cc1`?
CaV13 ICDI inh: 34*; XiGFP reactiv: 2

Results for NC(=O)c1c(NC(=O)c2ccccc2)sc2c1CCN(Cc1ccccc1)C2 ?
CaV13 ICDI inh: active; PvdQ acylase: 0; ERAP1 HTS inh: -3; XiGFP reactiv: 44*

What do the screens show for `COC(=O)CCS(=O)(=O)c1nc(-c2ccccc2)cc(C(F)(F)F)n1`?
PvdQ acylase: -5

Results for O=C(NCc1ccccc1Cl)c1cc(=O)[nH]c2ccccc12 ?
CaV13 ICDI inh: -4; PvdQ acylase: -21; ERAP1 HTS inh: 48*; XiGFP reactiv: 0

What do the screens show for `CC(C)C(=O)Nc1ccc2c(c1)C(=O)N(C)[C@@H]1CC[C@H](CC(=O)Nc3ccccc3)O[C@@H]1CO2`?
ERAP1 HTS inh: -2; XiGFP reactiv: 0

How did CCCCCCSc1cc(-c2nc3cc(C)ccn3c2NCCCC)ccc1OC do in these assays?
CaV13 ICDI inh: 78*!; PvdQ acylase: -9; ERAP1 HTS inh: 5; XiGFP reactiv: 0

Results for OC(c1ccc2c(c1)OCO2)c1nccc2ccccc12 (stereo not given) ?
CaV13 ICDI inh: -8; PvdQ acylase: 3; ERAP1 HTS inh: 12
